# Measured values from ChEMBL document CHEMBL2010764, “Novel alkynylphosphonate analogue of calcitriol with potent antiproliferative effects in cancer cells and lack of calcemic activity” (ACS Med Chem Lett, 2011).
# Calls of active or inactive are those of the source. The rule behind the calls is not given here.
# Columns and labels:
# HN12 = assay: Antiproliferative activity against human HN12 cells assessed as decrease in cell number at 1 nM after 72 hrs by hemocytometeric analysis; assay type: functional, cell-based
# Procedure, shortened: (§1)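 Cells exposed to the test agent or isopropanol vehicle over 72 h, across 0.1–100 nM; proliferation expressed as percentage of vehicle. Experiments repeated at least three times per cell line; one-way ANOVA with Bonferroni post-test.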
# [1] = Antiproliferative activity against human HN12 cells assessed as decrease in cell number after 72 hrs by WST assay; assay type: functional, cell-based; settings: HN12, 72 h
# T98G [2] = assay: Antiproliferative activity against human T98G cells assessed as decrease in cell number after 72 hrs by WST assay; assay type: functional, cell-based; procedure, shortened: as §1
# T47D = assay: Antiproliferative activity against human T47D cells assessed as decrease in cell number after 72 hrs by WST assay; assay type: functional, cell-based
# [3] = Antiproliferative activity against mouse LM05e cells assessed as decrease in cell number after 72 hrs by WST assay; assay type: functional, cell-based
# T98G [4] = assay: Antiproliferative activity against human T98G cells harboring plasmid silencing VDR assessed as decrease in cell number at 10 nM after 72 hrs by WST assay; assay type: functional, cell-based
# Procedure, shortened: (§2)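 T98G cells transfected with VDR-silencing shRNA plasmid or scrambled shRNA plasmid. 48 h after transfection, treated with 10 nM agent or vehicle, then counted 72 h after treatment. Triplicate wells, three independent experiments; mean ± SE. VDR knockdown was checked on lysates taken 48 h after transfection with 2 or 4 μg plasmid.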
# T98G [5] = assay: Antiproliferative activity against human T98G cells harboring scrambled shRNA assessed as decrease in cell number at 10 nM after 72 hrs by WST assay; assay type: functional, cell-based; procedure, shortened: as §2
# Mus musculus [6] = assay: Hypercalcemic activity in CF1 mouse assessed as increase in plasma calcium level at 5 ug/kg, ip qd for 5 days measured after 96 hrs; assay type: functional, organism-based
# Procedure, shortened: (§3)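 Mice (n = 5/group) received daily intraperitoneal injections of agent or isopropanol vehicle at 5 or 20 μg/kg body weight for 5 days. Blood was taken before dosing (0 h) and at 24, 48, 72 and 96 h. Plasma calcium was read by Arsenazo III absorbance. Means ± SE; experiment repeated twice.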
# Mus musculus [7] = assay: Toxicity in CF1 mouse assessed as mortality at 5 ug/kg, ip qd for 5 days; assay type: organism-based; settings: in vivo, 0.005 mg/kg, 120 h
# Procedure, shortened: (§4)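 Mice in three groups (n = 5/group) received daily intraperitoneal injections of test agent, calcitriol, or isopropanol vehicle at 5 or 20 μg/kg body weight for 5 days. Survival was followed through the examination period, with blood sampled before dosing and at 24, 48, 72 and 96 h for plasma calcium (Arsenazo III absorbance). Liver, duodenum, lungs and kidneys were inspected macroscopically.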
# Mus musculus [8] = assay: Hypercalcemic activity in CF1 mouse assessed as increase in plasma calcium level at 20 ug/kg, ip qd for 5 days measured after 96 hrs; assay type: functional, organism-based; procedure, shortened: as §3
# Mus musculus [9] = assay: Toxicity in CF1 mouse assessed as mortality at 20 ug/kg, ip qd for 5 days; assay type: organism-based; settings: in vivo, 0.02 mg/kg, 120 h; procedure, shortened: as §4
# Mus musculus [10] = assay: Toxicity in CF1 mouse assessed as morphological alterations in liver at 5 to 20 ug/kg, ip qd for 5 days measured after 15 days; assay type: organism-based; settings: in vivo, 360 h
# Procedure, shortened: (§5)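 Mice dosed intraperitoneally once daily for 5 days at 5 or 20 μg/kg in isopropanol vehicle. Liver, duodenum, lungs and kidneys were inspected visually for macroscopic morphological alterations after treatment.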
# Mus musculus [11] = assay: Toxicity in CF1 mouse assessed as morphological alterations in duodenum at 5 to 20 ug/kg, ip qd for 5 days measured after 15 days; assay type: organism-based; settings: in vivo, 360 h; procedure, shortened: as §5
# Mus musculus [12] = assay: Toxicity in CF1 mouse assessed as morphological alterations in lung at 5 to 20 ug/kg, ip qd for 5 days measured after 15 days; assay type: organism-based; settings: in vivo, 360 h; procedure, shortened: as §5
# Mus musculus [13] = assay: Toxicity in CF1 mouse assessed as morphological alterations in kidney at 5 to 20 ug/kg, ip qd for 5 days measured after 15 days; assay type: organism-based; settings: in vivo, 360 h; procedure, shortened: as §5
# HCT-116 = assay: Antiproliferative activity against human HCT116 cells assessed as decrease in cell survival at 0.1 to 100 nM after 72 hrs by WST1 assay; assay type: functional, cell-based; procedure, shortened: as §1
# LM3 = assay: Antiproliferative activity against mouse LM3 cells assessed as decrease in cell survival at 0.1 to 100 nM after 72 hrs by WST1 assay; assay type: functional, cell-based; procedure, shortened: as §1
# SVEC vGPCR (Mouse) = assay: Antiproliferative activity against mouse SVEC vGPCR cells assessed as decrease in cell number after 72 hrs by WST assay
# [14] = Cmax in mouse at 5 ug/kg; assay type: ADME, organism-based; set-up: dose 5 ug/kg; settings: in vivo, 0.005 mg/kg
# [15] = AUC in mouse at 5 ug/kg; assay type: ADME, organism-based; settings: plasma, 0.005 mg/kg
# Mus musculus [16] = assay: Hypercalcemic activity in CF1 mouse assessed as increase in plasma calcium level at 5 to 20 ug/kg, ip qd for 5 days measured after 96 hrs; assay type: functional, organism-based; procedure, shortened: as §3
# Mus musculus [17] = assay: Toxicity in CF1 mouse assessed as mortality at 5 to 20 ug/kg, ip qd for 5 days; assay type: organism-based; settings: in vivo, 120 h; procedure, shortened: as §4
compound,measurement,setting,value
C=C1/C(=C\C=C2/CCC[C@]3(C)[C@@H]([C@H](C)CC#CP(=O)(OCC)OCC)CC[C@@H]23)C[C@@H](O)C[C@@H]1O,Activity,HN12,Active
same,IC50,[1],22.3 nM
same,IC50,T98G [2],36.1 nM
same,IC50,T47D,4.78 nM
same,IC50,[3],1.68 nM
same,Activity,T98G [4],Active
same,Activity,T98G [5],Active
same,Activity,Mus musculus [6],inactive
same,Activity,Mus musculus [7],Non-toxic
same,Activity,Mus musculus [8],inactive
same,Activity,Mus musculus [9],Non-toxic
same,Activity,Mus musculus [10],Non-toxic
same,Activity,Mus musculus [11],Non-toxic
same,Activity,Mus musculus [12],Non-toxic
same,Activity,Mus musculus [13],Non-toxic
same,Activity,HCT-116,inactive
same,Activity,LM3,inactive
same,IC50,SVEC vGPCR (Mouse),113 nM
C=C1/C(=C\C=C2/CCC[C@]3(C)[C@@H]([C@H](C)CCCC(C)(C)O)CC[C@@H]23)C[C@@H](O)C[C@@H]1O [CALCITRIOL],Cmax,[14],> 10 ng/mL
same,AUC,[15],> 40 ng·h/mL
same,Activity,Mus musculus [16],Active
same,Activity,Mus musculus [17],Toxic
